Results reported in ChEMBL document CHEMBL1132156, “Synthesis and structure-activity relationships of potential anticancer agents: alkylcarbamates of 3-(9-acridinylamino)-5-hydroxymethylaniline” (J Med Chem, 1999).

Assays:
Mus musculus [1] = assay: […] anticancer activity against B6D2F-1 mice bearing Lewis Lung Carcinoma measured by the Average tumor vol after day 7 at an intraperitoneal dose of 6(mg/kg).; format: functional
Method in brief: (§1)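 Male B6D2F1 mice (8 weeks old, 20–25 g) received 4×10^6 Lewis lung carcinoma cells sc on day -2. Dosing was ip, QDx5, starting on day 1. Groups were 4 control mice and 3 mice per dose. Tumor size and average body-weight change were evaluated on days 7, 10 and 14. Tumor volume is expressed as the treated/control ratio.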

Mus musculus [2] = assay: […] anticancer activity against B6D2F-1 mice bearing P388 leukemia measured by the Average survival time(day+/-SD) at an intravenous dose of 15(mg/kg).; format: functional
Method in brief: (§2)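 Male B6D2F1 mice, 8 weeks old, 20–25 g. P388/0 ascites cells (0.2 mL, ascites:saline 1.10) were implanted iv on day 0, and the tumor grew in the liver. Drug was given iv by tail vein on days 1, 3, 5, 7 and 9 (Q2Dx5), with 4–5 mice per group. Survival time was scored as 8 a.m. (0.0), 1 p.m. (0.25) or 5 p.m. (0.5) deaths. %ILS was averaged against untreated controls, and toxic deaths were counted.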

Mus musculus [3] = assay: […] anticancer activity against B6D2F-1 mice bearing P388 leukemia measured by the increase in lifespan(%) at an intravenous dose of 10(mg/kg)..; format: functional; method in brief: as §2
Mus musculus [4] = assay: […] anticancer activity against B6D2F-1 mice bearing P388 leukemia measured by the average weight change(g) after day 9 at an intravenous dose of 15(mg/kg).; format: functional
Method in brief: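 Male B6D2F1 mice (8 weeks old, 20–25 g) were implanted iv on day 0 with P388/0 ascites cells (0.2 mL; ascites:saline = 1.10). Tumor grew in the liver. Drug was given iv via the tail vein, Q2Dx5, on days 1, 3, 5, 7 and 9. Body weight was recorded on days 1, 7, 9 and 11 and reported as the average change (g).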

Mus musculus [5] = assay: […] anticancer activity against B6D2F-1 mice bearing P388 leukemia measured by the average body weight(g) after day 1 at an intravenous dose of 10(mg/kg).
Mus musculus [6] = assay: […] anticancer activity against B6D2F-1 mice bearing Sarcoma 180 measured by the average weight change(g) after day 14 at an intraperitoneal dose of 7(mg/kg).; format: functional
Method in brief: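 Male B6D2F1 mice (8 weeks old, 20–25 g) were inoculated sc with 3×10^6 Sarcoma 180 cells on day 0. Dosing was ip, QDx5, starting on day 1. Groups were 4 control mice and 2 mice per dose. Average body weight change (g) and treated/control tumor volume were evaluated on days 7, 10 and 14.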

Mus musculus [7] = assay: […] anticancer activity against B6D2F-1 mice bearing P388 leukemia measured by the increase in lifespan(%) at an intravenous dose of 15(mg/kg).; format: functional; method in brief: as §2
Mus musculus [8] = assay: […] anticancer activity against B6D2F-1 mice bearing Sarcoma 180 measured by the Average tumor vol after day 7 at an intravenous dose of 5(mg/kg).
Mus musculus [9] = assay: […] anticancer activity against B6D2F-1 mice bearing Lewis Lung Carcinoma measured by the Average tumor vol after day 7 at an intraperitoneal dose of 3(mg/kg).; format: functional; method in brief: as §1
Mus musculus [10] = assay: […] anticancer activity against B6D2F-1 mice bearing Lewis Lung Carcinoma measured by the Average tumor vol after day 14 at an intraperitoneal dose of 3(mg/kg).; format: functional; method in brief: as §1
Mus musculus [11] = assay: […] anticancer activity against B6D2F-1 mice bearing Lewis Lung Carcinoma measured by the Average tumor vol after day 14 at an intraperitoneal dose of 6(mg/kg).; format: functional; method in brief: as §1
Mus musculus [12] = assay: […] anticancer activity against B6D2F-1 mice bearing Sarcoma 180 measured by the average weight change(g) after day 14 at an intraperitoneal dose of 5(mg/kg).
Mus musculus [13] = assay: […] anticancer activity against 5 B6D2F-1 mice bearing P388 leukemia measured by the toxicity death at an intravenous dose of 15(mg/kg).; format: organism-based; conditions: in vivo; method in brief: as §2
Mus musculus [14] = assay: […] anticancer activity against B6D2F-1 mice bearing P388 leukemia measured by the Average tumor vol after day 10 at an intravenous dose of 5(mg/kg).; format: functional
Mus musculus [15] = assay: […] anticancer activity against B6D2F-1 mice bearing P388 leukemia measured by the average survival time(day+/-SD) at an intravenous dose of 10(mg/kg)..; format: functional; method in brief: as §2
Mus musculus [16] = assay: […] anticancer activity against B6D2F-1 mice bearing P388 leukemia measured by the Average tumor vol after day 10 at an intravenous dose of 7(mg/kg).; format: functional

In the case of `CCOC(=O)Nc1cc(CO)cc(Nc2c3ccccc3nc3ccccc23)c1`, the Average tumor volume (Mus musculus [1]) is reported as 0.44, the Average survival (Mus musculus [2]) is reported as 13.2 days and the Increase in life-span (Mus musculus [3]) is reported as 188%. It also gave an Average weight change (Mus musculus [4]) of -2 g, a Body weight (Mus musculus [5]) of 22.9 g and an Average weight change (Mus musculus [6]) of -0.4 g. For the same compound, the Increase in life-span (Mus musculus [7]) was 106%, the Average tumor volume (Mus musculus [8]) was 0.06 and the Average tumor volume (Mus musculus [9]) was 0.8. It also gave an Average tumor volume (Mus musculus [10]) of 0.68, an Average tumor volume (Mus musculus [11]) of 0.52 and an Average weight change (Mus musculus [12]) of 1.2 g. It also gave a Toxicity related death (Mus musculus [13]) of 4, an Average tumor volume (Mus musculus [14]) of 0.63 and an Average survival (Mus musculus [15]) of 18.4 days. It also gave an Average tumor volume (Mus musculus [16]) of less than 0.01.
